ChEMBL document CHEMBL2046324, “Synthesis and biological evaluation of 1-arylsulfonyl-5-(N-hydroxyacrylamide)indoles as potent histone deacetylase inhibitors with antitumor activity in vivo” (J Med Chem, 2012)
Values after ≈ are worked out from the molar mass of the structure shown.

What was measured:
MDA-MB-231 = experiment: cells; format: functional; details: Homo sapiens, MDA-MB-231, 48 h
[1] = Solubility of the compound in water after 24 hrs by HPLC analysis; format: physicochemical
[2] = Volume of distribution at steady state in Sprague-Dawley rat at 2 mg/kg, iv; format: ADME, organism-based; parameters: dose 2 mg/kg, route intravenous; details: in vivo, read-out: Vdss
Outline: (§1)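 Male Sprague-Dawley rats (250–350 g, 8–10 weeks), three per group. Single 2 mg/kg iv bolus into the jugular vein in PEG400/DMSO (80:20, v/v), or 20 mg/kg orally in 1% carboxymethyl cellulose plus 0.5% Tween 80. Plasma was assayed by LC-MS/MS (MRM) and analysed noncompartmentally.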

Mus musculus [3] = experiment: Toxicity in nude mouse bearing human A549 cells assessed as body weight change at 200 mg/kg, po QD; format: organism-based; parameters: dose 200 mg/kg, route oral; details: in vivo
Outline: (§2)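 Nude mice bearing sc A549 xenografts were dosed po daily in 0.5% carboxymethyl cellulose at 10 mL/kg, scaled to body weight.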

CYP2E1 = CYP2E1 (Homo sapiens, UniProt P05181); experiment: Inhibition of CYP2E1 at 10 uM; format: ADME
[4] = AUC (0 to infinity) in Sprague-Dawley rat at 2 mg/kg, iv; format: ADME, organism-based; parameters: dose 2 mg/kg, route intravenous, time infinity; details: plasma
Outline: as §1

Mus musculus [5] = experiment: Toxicity in nude mouse bearing human A549 cells assessed as body weight change at 100 mg/kg, po QD; format: organism-based; parameters: dose 100 mg/kg, route oral; details: in vivo
Outline: as §2

A549 [6] = experiment: Antitumor activity against human A549 cells xenografted in nude mouse assessed as tumor growth delay at 100 mg/kg, po administered QD till end point; format: functional
cells = format: functional, Hep 3B2; details: Homo sapiens, Hep3B, 48 h
[7] = Tmax in Sprague-Dawley rat at 20 mg/kg, po; format: ADME, organism-based; parameters: dose 20 mg/kg, route oral; details: in vivo
Outline: as §1

CYP2C19 = CYP2C19 (Homo sapiens, UniProt P33261); experiment: Inhibition of CYP2C19 at 10 uM; format: ADME
[8] = Clearance in Sprague-Dawley rat at 2 mg/kg, iv; format: ADME, organism-based; parameters: dose 2 mg/kg, route intravenous; details: in vivo
Outline: as §1

CYP2C9 = CYP2C9 (Homo sapiens, UniProt P11712); experiment: Inhibition of CYP2C9 at 10 uM; format: ADME
CYP2D6 = CYP2D6 (Homo sapiens, UniProt P10635); experiment: Inhibition of CYP2D6 at 10 uM; format: ADME
PC-3 = experiment: cells; format: functional; details: Homo sapiens, PC-3, 48 h
A549 [9] = experiment: Antitumor activity against human A549 cells xenografted in nude mouse assessed as tumor growth delay at 200 mg/kg, po administered QD till end point; format: functional
Outline: (§3)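 At about 65 mm³ they were randomized, seven per group, and dosed po daily at 10 mL/kg in 0.5% carboxymethyl cellulose until a 1000 mm³ end point. Volume was w²l/2. TTE came from linear regression of log volume; TGD = T − C and %TGD = (T − C)/C × 100.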

[10] = Cmax in Sprague-Dawley rat at 20 mg/kg, po; format: ADME, organism-based; parameters: dose 20 mg/kg, route oral; details: in vivo
Outline: as §1

Tubulin (Homo sapiens) [11] = molecular target: T1, Tubulin (Homo sapiens) (UniProt P68371+Q9H4B7+P0DPH7+P68366+Q13509+Q71U36+P04350+Q3ZCM7+P07437+P68363+Q9BQE3+Q6PEY2+Q13885+Q9BVA1+Q9BUF5); experiment: Inhibition of HDAC in human PC3 cells assessed as tubulin acetylation after 48 hrs by Western blot analysis; details: PC-3
CYP3A4 = CYP3A4 (Homo sapiens, UniProt P08684); experiment: Inhibition of CYP3A4 at 10 uM; format: ADME
[12] = Solubility of the compound in EtOH after 24 hrs by HPLC analysis; format: physicochemical
CYP1A2 = molecular target: T2, CYP1A2 (Homo sapiens, UniProt P05177); experiment: Inhibition of CYP1A2 at 10 uM; format: ADME
T2 sequence (P05177 whole entry): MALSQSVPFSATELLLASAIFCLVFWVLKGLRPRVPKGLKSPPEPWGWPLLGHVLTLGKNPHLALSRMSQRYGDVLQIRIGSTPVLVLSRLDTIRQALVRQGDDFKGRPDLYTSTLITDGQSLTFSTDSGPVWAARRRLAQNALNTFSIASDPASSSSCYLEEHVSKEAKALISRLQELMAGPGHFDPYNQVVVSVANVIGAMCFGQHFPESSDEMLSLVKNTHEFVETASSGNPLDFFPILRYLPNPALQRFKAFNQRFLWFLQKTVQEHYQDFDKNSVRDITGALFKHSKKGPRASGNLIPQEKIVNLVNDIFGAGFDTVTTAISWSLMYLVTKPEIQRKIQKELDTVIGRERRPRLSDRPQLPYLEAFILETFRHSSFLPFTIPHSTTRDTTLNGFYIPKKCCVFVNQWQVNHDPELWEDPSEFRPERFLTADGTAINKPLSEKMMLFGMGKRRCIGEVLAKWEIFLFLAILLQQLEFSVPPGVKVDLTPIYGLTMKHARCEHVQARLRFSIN

Mus musculus [13] = experiment: Toxicity in nude mouse bearing human A549 cells assessed as adverse effects at 200 mg/kg, po QD; format: organism-based; parameters: dose 200 mg/kg, route oral; details: in vivo
Tubulin (Homo sapiens) [14] = molecular target: T1, Tubulin (Homo sapiens); experiment: Inhibition of HDAC in human A549 cells assessed as tubulin acetylation after 48 hrs by Western blot analysis
[15] = Half life in Sprague-Dawley rat at 2 mg/kg, iv; format: ADME, organism-based; parameters: dose 2 mg/kg, route intravenous; details: in vivo
Outline: as §1

A549 [16] = experiment: Antitumor activity against human A549 cells xenografted in nude mouse assessed as tumor growth inhibition at 100 mg/kg, po administered QD till end point; format: functional; details: read-out: GI
Outline: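 A549 sc xenografts in female nude mice, seven per group, dosed po daily in 0.5% carboxymethyl cellulose (10 mL/kg) to a 1000 mm³ end point. Tumor volume was w²l/2. TGI was expressed as % T/C of tumor volumes, treated versus control, and compared with control by P value at the indicated days.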

[17] = Half life in Sprague-Dawley rat at 20 mg/kg, po; format: ADME, organism-based; parameters: dose 20 mg/kg, route oral; details: in vivo
Outline: as §1

Mus musculus [18] = experiment: Toxicity in nude mouse bearing human A549 cells assessed as adverse effects at 100 mg/kg, po QD; format: organism-based; parameters: dose 100 mg/kg, route oral; details: in vivo
A549 [19] = experiment: Antitumor activity against human A549 cells xenografted in nude mouse assessed as time to end point at 200 mg/kg, po administered QD till end point; format: functional
Outline: as §3

A549 [20] = experiment: Growth inhibition of human A549 cells after 48 hrs by SRB assay; format: functional; details: Homo sapiens, A549, 48 h
Outline: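 A549 cells were grown in RPMI 1640 with 10% FBS and 2 mM glutamine at 37 °C in 5% CO₂, then seeded in medium with 5% FBS. A 24 h TCA-fixed plate gave T₀. Cells were exposed to compound or DMSO for 48 h, fixed with 10% TCA and stained with 0.4% SRB; bound dye was solubilized in 10 mM Tris and read at 515 nm. GI₅₀ was the concentration halving net protein increase. At least three independent experiments.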

A549 [21] = experiment: Antitumor activity against human A549 cells xenografted in nude mouse assessed as time to end point at 100 mg/kg, po administered QD till end point; format: functional
CYP2C8 = molecular target: T3, CYP2C8 (Homo sapiens, UniProt P10632); experiment: Inhibition of CYP2C8 at 10 uM; format: ADME
T3 sequence (P10632 whole entry): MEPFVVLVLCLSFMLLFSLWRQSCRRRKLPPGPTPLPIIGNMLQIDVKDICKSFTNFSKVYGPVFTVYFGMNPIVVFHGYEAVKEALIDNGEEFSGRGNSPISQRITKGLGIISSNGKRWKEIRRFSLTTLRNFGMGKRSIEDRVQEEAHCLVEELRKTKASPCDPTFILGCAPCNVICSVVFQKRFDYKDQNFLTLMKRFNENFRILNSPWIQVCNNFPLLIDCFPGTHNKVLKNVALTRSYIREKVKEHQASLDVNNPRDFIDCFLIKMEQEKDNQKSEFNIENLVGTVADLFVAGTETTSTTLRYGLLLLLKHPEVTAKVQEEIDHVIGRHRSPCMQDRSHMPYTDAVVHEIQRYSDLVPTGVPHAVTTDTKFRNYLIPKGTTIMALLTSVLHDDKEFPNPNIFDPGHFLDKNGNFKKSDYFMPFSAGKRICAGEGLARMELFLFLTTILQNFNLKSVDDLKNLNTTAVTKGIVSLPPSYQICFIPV

A549 [22] = experiment: Antitumor activity against human A549 cells xenografted in po dosed nude mouse assessed as tumor growth delay administered QD till end point; format: functional, organism-based
[23] = Oral bioavailability in Sprague-Dawley rat at 20 mg/kg; format: ADME, organism-based; details: in vivo
Outline: as §1

[24] = AUC (0 to infinity) in Sprague-Dawley rat at 20 mg/kg, po; format: ADME, organism-based; parameters: time infinity, dose 20 mg/kg, route oral; details: plasma
Outline: as §1

A549 [25] = experiment: Antitumor activity against human A549 cells xenografted in nude mouse assessed as tumor growth inhibition at 200 mg/kg, po administered QD till end point; format: functional; details: read-out: GI

Chain of CYP2D6 (P10635 whole entry): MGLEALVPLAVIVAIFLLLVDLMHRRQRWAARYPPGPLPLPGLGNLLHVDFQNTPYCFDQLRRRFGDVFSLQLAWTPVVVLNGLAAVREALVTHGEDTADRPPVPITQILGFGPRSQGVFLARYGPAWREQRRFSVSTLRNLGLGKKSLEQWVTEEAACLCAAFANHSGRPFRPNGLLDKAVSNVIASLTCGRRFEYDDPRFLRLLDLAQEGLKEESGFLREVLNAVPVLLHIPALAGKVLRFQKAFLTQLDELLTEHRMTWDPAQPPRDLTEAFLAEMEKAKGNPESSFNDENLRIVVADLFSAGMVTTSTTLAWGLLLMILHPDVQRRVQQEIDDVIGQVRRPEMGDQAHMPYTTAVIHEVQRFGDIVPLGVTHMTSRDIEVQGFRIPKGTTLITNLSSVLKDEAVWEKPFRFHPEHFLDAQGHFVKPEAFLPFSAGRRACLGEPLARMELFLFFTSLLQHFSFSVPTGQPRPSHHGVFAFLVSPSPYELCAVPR
Chain of CYP3A4 (P08684 whole entry): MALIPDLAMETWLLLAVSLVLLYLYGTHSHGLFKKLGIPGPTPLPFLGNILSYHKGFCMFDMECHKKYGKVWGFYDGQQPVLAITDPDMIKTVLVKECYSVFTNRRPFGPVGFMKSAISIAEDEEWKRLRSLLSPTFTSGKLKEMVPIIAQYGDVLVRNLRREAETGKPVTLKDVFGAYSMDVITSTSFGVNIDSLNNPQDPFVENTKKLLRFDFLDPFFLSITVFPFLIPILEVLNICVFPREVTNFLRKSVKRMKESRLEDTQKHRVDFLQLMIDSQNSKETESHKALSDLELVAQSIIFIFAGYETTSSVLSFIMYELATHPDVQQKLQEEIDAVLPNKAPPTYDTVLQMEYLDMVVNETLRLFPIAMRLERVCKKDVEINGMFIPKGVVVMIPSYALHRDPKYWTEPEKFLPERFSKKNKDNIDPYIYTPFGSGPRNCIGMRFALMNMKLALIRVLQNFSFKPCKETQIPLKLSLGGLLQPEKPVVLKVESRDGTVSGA
Chain of CYP2C19 (P33261 whole entry): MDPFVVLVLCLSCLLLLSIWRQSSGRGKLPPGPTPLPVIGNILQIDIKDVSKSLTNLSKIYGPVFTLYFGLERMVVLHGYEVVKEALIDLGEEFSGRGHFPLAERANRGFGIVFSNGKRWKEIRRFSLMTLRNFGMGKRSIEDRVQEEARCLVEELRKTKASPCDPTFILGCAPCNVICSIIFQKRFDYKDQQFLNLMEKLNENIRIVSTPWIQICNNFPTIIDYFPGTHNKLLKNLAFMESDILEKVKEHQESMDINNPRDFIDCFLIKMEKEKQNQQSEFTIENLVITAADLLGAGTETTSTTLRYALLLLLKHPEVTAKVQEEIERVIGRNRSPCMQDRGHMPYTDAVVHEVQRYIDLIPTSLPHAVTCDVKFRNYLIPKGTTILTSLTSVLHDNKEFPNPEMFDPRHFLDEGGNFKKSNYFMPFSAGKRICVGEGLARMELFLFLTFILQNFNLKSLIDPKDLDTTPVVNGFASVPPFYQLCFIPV
Chain of CYP2C9 (P11712 whole entry): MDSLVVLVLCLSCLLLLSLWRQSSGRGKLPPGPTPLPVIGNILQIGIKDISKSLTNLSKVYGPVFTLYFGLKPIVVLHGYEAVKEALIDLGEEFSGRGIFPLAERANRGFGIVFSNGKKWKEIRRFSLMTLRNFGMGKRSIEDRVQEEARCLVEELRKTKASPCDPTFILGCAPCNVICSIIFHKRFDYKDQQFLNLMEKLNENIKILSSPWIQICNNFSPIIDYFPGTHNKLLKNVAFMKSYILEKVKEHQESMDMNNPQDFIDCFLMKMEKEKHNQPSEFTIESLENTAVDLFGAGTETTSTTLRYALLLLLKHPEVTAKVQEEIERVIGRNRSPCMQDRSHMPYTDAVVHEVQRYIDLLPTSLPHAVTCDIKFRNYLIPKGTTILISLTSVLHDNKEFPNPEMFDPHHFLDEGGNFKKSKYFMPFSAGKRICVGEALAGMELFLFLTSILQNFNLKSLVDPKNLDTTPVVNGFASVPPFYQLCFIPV
Chain of CYP2E1 (P05181 whole entry): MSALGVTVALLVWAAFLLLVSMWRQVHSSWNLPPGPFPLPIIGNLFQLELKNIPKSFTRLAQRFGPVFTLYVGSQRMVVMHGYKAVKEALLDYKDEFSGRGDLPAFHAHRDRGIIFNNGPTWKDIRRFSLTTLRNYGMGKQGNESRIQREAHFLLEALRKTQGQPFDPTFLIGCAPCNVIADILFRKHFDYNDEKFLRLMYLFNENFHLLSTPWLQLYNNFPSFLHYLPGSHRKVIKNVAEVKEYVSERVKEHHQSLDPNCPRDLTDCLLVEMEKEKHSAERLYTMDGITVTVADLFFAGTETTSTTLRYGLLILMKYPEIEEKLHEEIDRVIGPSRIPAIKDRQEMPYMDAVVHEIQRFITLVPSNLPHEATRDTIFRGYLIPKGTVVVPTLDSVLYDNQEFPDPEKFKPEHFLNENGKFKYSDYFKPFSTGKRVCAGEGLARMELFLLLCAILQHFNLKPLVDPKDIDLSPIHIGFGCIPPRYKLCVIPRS

Q: With O=C(/C=C/c1ccc2c(ccn2S(=O)(=O)c2ccccc2)c1)NO as the compound, how does the GI50 (MDA-MB-231) read?
A: 480 nM

Q: What about the solubility at 24 h [1] of the same compound?
A: < 1 µg/mL

Q: And the Vd [2]?
A: 2.1 L/kg

Q: What about the Activity (Mus musculus [3]) of the same compound?
A: Non-toxic

Q: And the inhibition at 10 µM (CYP2E1)?
A: 22%

Q: What about the AUC(0-inf) [4] of the same compound?
A: 927 ng·h/mL

Q: What about the Activity (Mus musculus [5]) of the same compound?
A: Non-toxic

Q: What about the Activity (A549 [6]) of the same compound?
A: 34%

Q: And the GI50 (cells)?
A: 410 nM

Q: What about the Tmax [7] of the same compound?
A: 1.7 h

Q: What about the inhibition at 10 µM (CYP2C19) of the same compound?
A: 78%

Q: And the clearance [8]?
A: 35.5 mL/min/kg

Q: What about the inhibition at 10 µM (CYP2C9) of the same compound?
A: 22%

Q: And the inhibition at 10 µM (CYP2D6)?
A: 31%

Q: And the GI50 (PC-3)?
A: 620 nM

Q: And the Activity (A549 [9])?
A: 47%

Q: And the Cmax [10]?
A: 217 ng/mL

Q: What about the inhibition (Tubulin (Homo sapiens) [11]) of the same compound?
A: Dose-dependent effect

Q: What about the inhibition at 10 µM (CYP3A4) of the same compound?
A: 65%

Q: And the solubility at 24 h [12]?
A: 939 µg/mL (≈ 2740 µM)

Q: What about the inhibition at 10 µM (CYP1A2) of the same compound?
A: 51%

Q: What about the Activity (Mus musculus [13]) of the same compound?
A: Non-toxic

Q: And the inhibition (Tubulin (Homo sapiens) [14])?
A: Dose-dependent effect

Q: What about the half-life [15] of the same compound?
A: 2.6 h

Q: What about the inhibition in vivo at 100 mg/kg (A549 [16]) of the same compound?
A: 15%

Q: And the half-life [17]?
A: 5.5 h

Q: And the Activity (Mus musculus [18])?
A: Non-toxic

Q: What about the Time (A549 [19]) of the same compound?
A: 39.8 days

Q: What about the GI50 (A549 [20]) of the same compound?
A: 1020 nM

Q: And the Time (A549 [21])?
A: 36.2 days

Q: And the inhibition at 10 µM (CYP2C8)?
A: 78%

Q: What about the Activity (A549 [22]) of the same compound?
A: Dose-dependent effect

Q: And the bioavailability [23]?
A: 10%

Q: And the AUC(0-inf) [24]?
A: 916 ng·h/mL

Q: And the inhibition in vivo at 200 mg/kg (A549 [25])?
A: 32.1%
